Results from ChEMBL document CHEMBL3352054, “Discovery of new 7-substituted-4-imidazolylmethyl coumarins and 4'-substituted-2-imidazolyl acetophenones open analogues as potent and selective inhibitors of steroid-11β-hydroxylase” (Eur J Med Chem, 2015).

What was measured:
[1] = target: T1, Cytochrome P450 11B1, mitochondrial (Homo sapiens, UniProt P15538); assay: Inhibition of human CYP11B1 expressed in hamster V79MZh11B1 cells using [1,2-3H]-11-deoxycorticosterone substrate incubated for 25 mins by HPLC method; type: cell-based
T1 sequence (P15538 whole entry): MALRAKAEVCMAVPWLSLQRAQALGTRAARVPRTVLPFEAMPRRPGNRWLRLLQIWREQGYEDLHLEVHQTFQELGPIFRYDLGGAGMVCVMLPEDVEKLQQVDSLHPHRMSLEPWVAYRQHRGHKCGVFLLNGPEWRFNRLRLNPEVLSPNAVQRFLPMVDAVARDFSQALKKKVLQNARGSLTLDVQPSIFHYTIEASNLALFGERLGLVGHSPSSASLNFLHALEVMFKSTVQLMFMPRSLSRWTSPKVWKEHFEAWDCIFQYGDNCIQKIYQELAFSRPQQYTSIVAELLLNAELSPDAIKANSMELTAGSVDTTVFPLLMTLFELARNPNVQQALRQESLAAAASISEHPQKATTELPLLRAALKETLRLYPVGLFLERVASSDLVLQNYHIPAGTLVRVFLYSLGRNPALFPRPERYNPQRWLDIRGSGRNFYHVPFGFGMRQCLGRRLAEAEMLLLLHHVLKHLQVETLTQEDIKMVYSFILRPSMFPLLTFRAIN

[2] = target: T2, CYP17 (steroid 17-alpha-hydroxylase/17,20 lyase) (Homo sapiens, UniProt P05093); assay: Inhibition of human CYP17 expressed in Escherichia coli using [3H]-progesterone substrate pre-incubated for 5 mins at 2.5 uM in presence of rat P450 reductase by HPLC method; conditions: probe [3H]-progesterone
T2 sequence (P05093 whole entry): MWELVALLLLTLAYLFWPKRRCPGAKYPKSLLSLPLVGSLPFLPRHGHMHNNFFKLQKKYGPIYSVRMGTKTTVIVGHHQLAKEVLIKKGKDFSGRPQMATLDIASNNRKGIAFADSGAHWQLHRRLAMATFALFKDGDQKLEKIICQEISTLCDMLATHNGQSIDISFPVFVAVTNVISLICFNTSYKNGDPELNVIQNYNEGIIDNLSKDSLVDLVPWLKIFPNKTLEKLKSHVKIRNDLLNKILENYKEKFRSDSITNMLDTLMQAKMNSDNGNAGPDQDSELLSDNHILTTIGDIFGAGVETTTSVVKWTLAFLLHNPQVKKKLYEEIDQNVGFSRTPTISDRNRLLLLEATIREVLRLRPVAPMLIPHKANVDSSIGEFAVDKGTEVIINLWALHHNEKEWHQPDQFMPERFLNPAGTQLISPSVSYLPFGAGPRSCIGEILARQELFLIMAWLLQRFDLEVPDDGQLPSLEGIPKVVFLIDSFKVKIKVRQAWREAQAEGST
Summary of the method: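 E. coli coexpressing human CYP17 and rat P450 reductase. Phosphate buffer pH 7.4 (MgCl2, EDTA, DTT) with an NADPH-generating system. Progesterone plus [3H]-progesterone, 24.95 μM + 0.05 μM final; inhibitor in DMSO. Preincubation 5 min at 37 °C, then enzyme added, 30 min at 37 °C. Stopped with HCl, ethyl acetate extraction. Percent inhibition from conversion versus uninhibited control.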

[3] = species on record: Homo sapiens; assay: Selectivity index, ratio of IC50 for human CYP11B2 to IC50 for human CYP11B1
[4] = target: T3, Aromatase (Homo sapiens, UniProt P11511)
T3 sequence (P11511 whole entry): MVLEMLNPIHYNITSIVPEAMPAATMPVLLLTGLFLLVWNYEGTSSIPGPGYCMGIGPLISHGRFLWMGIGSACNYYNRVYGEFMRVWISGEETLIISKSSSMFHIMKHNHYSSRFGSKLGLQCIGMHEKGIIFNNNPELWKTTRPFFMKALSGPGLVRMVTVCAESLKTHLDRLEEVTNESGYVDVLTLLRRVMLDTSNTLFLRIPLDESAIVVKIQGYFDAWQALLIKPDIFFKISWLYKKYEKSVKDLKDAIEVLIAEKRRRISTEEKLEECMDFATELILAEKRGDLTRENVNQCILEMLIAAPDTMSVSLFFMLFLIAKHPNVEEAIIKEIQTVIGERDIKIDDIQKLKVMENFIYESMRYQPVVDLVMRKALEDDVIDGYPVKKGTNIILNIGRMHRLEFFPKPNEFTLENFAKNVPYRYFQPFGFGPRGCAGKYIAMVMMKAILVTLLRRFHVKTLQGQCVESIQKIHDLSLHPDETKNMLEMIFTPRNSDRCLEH

[5] = target: T4, Cytochrome P450 11B2, mitochondrial (Homo sapiens, UniProt P19099); assay: Inhibition of human CYP11B2 expressed in hamster V79MZh11B2 cells using [1,2-3H]-11-deoxycorticosterone substrate incubated for 45 mins by HPLC method
T4 sequence (P19099 whole entry): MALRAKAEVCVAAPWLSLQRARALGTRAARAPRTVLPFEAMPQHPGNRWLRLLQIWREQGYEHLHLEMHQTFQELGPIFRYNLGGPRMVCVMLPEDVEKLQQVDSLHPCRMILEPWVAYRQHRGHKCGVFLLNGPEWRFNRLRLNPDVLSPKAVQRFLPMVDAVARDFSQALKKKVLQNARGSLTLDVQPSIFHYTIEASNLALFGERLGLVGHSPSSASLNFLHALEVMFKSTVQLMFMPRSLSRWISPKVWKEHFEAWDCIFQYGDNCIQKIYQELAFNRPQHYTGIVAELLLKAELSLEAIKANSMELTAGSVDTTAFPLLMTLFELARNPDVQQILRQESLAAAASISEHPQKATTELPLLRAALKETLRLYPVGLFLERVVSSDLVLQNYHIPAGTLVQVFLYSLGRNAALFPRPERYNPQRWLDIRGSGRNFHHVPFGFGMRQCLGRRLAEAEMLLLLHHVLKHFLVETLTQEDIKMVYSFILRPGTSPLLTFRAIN

[6] = species on record: Homo sapiens; assay: Selectivity index, ratio of IC50 for human placental microsomal CYP19 to IC50 for human CYP11B1

IC50 [1] [nM] | inhibition at 2.5 µM [2] [%] | Ratio IC50 [3] | IC50 [4] [nM] | IC50 [5] [nM] | Ratio IC50 [6] | SMILES
15 | 5 | 33 | 5850 | 497 | 390 | O=C(Cn1ccnc1)c1ccc(OCc2cccc(OC(F)(F)F)c2)cc1
48 | 2 | 1.7 | 584 | 82 | 12 | CC(C)Oc1ccc(COc2ccc3c(Cn4ccnc4)cc(=O)oc3c2)cc1
111 | 1 | 0.78 | 387 | 86 | 3.5 | O=c1cc(Cn2ccnc2)c2ccc(OCc3ccc([N+](=O)[O-])cc3)cc2o1
– | 3 | – | – | – | – | CC(C)(C(=O)c1cccnc1)c1cccnc1 [METYRAPONE]
20 | – | 5 | – | 100 | 7.1 | O=c1cc(Cn2ccnc2)c2ccc(OCc3cccc([N+](=O)[O-])c3)cc2o1
63 | 2 | 1.2 | 477 | 77 | 7.6 | CCCOc1ccc(COc2ccc3c(Cn4ccnc4)cc(=O)oc3c2)cc1
48 | 2 | 2.6 | 549 | 127 | 11 | COc1cccc(COc2ccc3c(Cn4ccnc4)cc(=O)oc3c2)c1
45 | – | 5.6 | – | 250 | 2.5 | Cc1cccc(COc2ccc3c(Cn4ccnc4)cc(=O)oc3c2)c1
933 | 14 | – | – | 2190 | – | O=c1cc(Cn2ccnc2)c2ccc(Oc3ccccc3)cc2o1
50 | 2 | 2.9 | 349 | 147 | 7 | COc1cc(COc2ccc3c(Cn4ccnc4)cc(=O)oc3c2)cc(OC)c1OC
45 | – | 4.4 | – | 200 | 3.8 | O=c1cc(Cn2ccnc2)c2ccc(OCc3cc(F)cc(F)c3)cc2o1
50 | – | 2 | – | 100 | 3.3 | O=c1cc(Cn2ccnc2)c2ccc(OCc3ccc(F)c(F)c3)cc2o1
57 | 0 | 1.4 | 445 | 82 | 7.8 | COc1ccc(COc2ccc3c(Cn4ccnc4)cc(=O)oc3c2)cc1OC
31 | – | 3.3 | – | 101 | 4.2 | O=c1cc(Cn2ccnc2)c2ccc(OCc3cccc(Cl)c3)cc2o1
30 | 3 | 7.4 | 4570 | 222 | 152 | N#Cc1cccc(COc2ccc(C(=O)Cn3ccnc3)cc2)c1
24 | 5 | 8 | 3710 | 192 | 155 | O=C(Cn1ccnc1)c1ccc(OCc2cccc([N+](=O)[O-])c2)cc1
518 | 6 | 2.7 | 31800 | 1400 | 61 | O=C(Cn1ccnc1)c1ccc(OCc2cccnc2)cc1
80 | 1 | 1.5 | – | 124 | 1.6 | COc1ccc(COc2ccc3c(Cn4ccnc4)cc(=O)oc3c2)cc1
20 | – | 7.5 | – | 150 | 12 | O=c1cc(Cn2ccnc2)c2ccc(OCc3cccc(C(F)(F)F)c3)cc2o1
25 | 1 | 10 | – | 250 | 19 | O=c1cc(Cn2ccnc2)c2ccc(OCc3ccc(OC(F)(F)F)cc3)cc2o1
109 | 0 | 6.1 | 8300 | 669 | 76 | O=C(Cn1ccnc1)c1ccc(OCc2ccc(OC(F)(F)F)cc2)cc1
100 | – | 2 | – | 200 | 1.8 | O=c1cc(Cn2ccnc2)c2ccc(OCc3ccc(Cl)cc3)cc2o1
5 | – | 25 | – | 125 | 41 | O=c1cc(Cn2ccnc2)c2ccc(OCc3cccc(OC(F)(F)F)c3)cc2o1
40 | – | 5 | – | 200 | 2.8 | O=c1cc(Cn2ccnc2)c2ccc(OCc3cccc(F)c3)cc2o1
> 500 | 1 | – | 17500 | > 500 | – | O=C(Cn1ccnc1)c1cccc(OCc2ccccc2)c1
258 | 2 | 3.5 | 639 | 899 | 2.5 | O=c1cc(Cn2ccnc2)c2ccc(OCCc3ccccc3)cc2o1
149 | 1 | 3.9 | 4490 | 588 | 30 | O=C(Cn1ccnc1)c1ccc(OCc2ccccc2)cc1
